Rows were chosen to be rich in hits. Some 3.8% of all compounds tested hit in one or more screens of this group.
KCNQ1 act = potentiates or activates the human KCNQ1 potassium channel | P51787 | hit rate 0.35% among 310,000 | B-score at 10 µM | CHO-K1 KCNQ1, thallium flux FluxOR fluorescence; hits give high values;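 active = fluorescence ratio B-score, a plate-corrected score, at least three library SD, with initial intensity B-score within 5 SD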
Target sequence (P51787 whole entry, looked up): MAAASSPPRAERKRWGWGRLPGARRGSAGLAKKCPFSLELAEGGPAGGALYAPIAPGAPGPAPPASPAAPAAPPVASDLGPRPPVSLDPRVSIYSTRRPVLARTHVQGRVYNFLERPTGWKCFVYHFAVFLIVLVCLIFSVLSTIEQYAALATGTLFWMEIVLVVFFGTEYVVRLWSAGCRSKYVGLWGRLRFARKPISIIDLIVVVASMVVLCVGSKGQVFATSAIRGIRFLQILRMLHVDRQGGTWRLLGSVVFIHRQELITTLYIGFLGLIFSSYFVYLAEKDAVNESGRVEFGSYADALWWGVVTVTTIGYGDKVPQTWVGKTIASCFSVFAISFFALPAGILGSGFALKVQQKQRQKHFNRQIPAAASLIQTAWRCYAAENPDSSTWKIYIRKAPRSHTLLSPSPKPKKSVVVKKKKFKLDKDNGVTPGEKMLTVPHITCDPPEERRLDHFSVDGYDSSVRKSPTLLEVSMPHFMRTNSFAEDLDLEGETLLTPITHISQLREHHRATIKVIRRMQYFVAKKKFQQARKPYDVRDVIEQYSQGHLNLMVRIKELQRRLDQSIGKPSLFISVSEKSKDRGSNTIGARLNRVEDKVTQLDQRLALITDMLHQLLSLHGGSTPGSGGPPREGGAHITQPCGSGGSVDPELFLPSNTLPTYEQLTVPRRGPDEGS
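Medium – assay buffer, equal DMSO in all wells · Material – CHO-K1 cell line with stable KCNQ1 potassium channel expression · Signal – kinetic FluxOR thallium fluorescence, 10-s 1-Hz baseline, 110-s post-stimulus read · Compound – single concentration per compound, DMSO matched to controls · Schedule – 37 °C overnight plating, 90-min dark dye load, 20-min compound pretreatment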
KCNK9 inh = human KCNK9 channel inhibition | HEK293 KCNK9, FluxOR thallium flux fluorescence; hits give low values | B-score at 10 µM | hit rate 1.2% among 310,000 | AID 488922;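 active = ratio B-score over 3 SD below the library mean, with starting fluorescence within 5 SD of its mean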;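 note: negative B-score means less thallium flux so channel inhibition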
KCNQ1 inh = blocks the human KCNQ1 potassium channel; CHO-K1 KCNQ1, FluxOR thallium flux fluorescence; hits give high values; B-score at 10 µM; hit rate 1.3% among 310,000;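 active = compounds whose thallium flux B-score, printed positive for inhibition, exceeds three library SD while starting fluorescence stays within three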;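 note: channel opened by potassium depolarization with thallium stimulus after 20 min compound exposure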
hERG rescue = shields human hERG channel from block by proarrhythmic agents; Q12809; CHO-hERG, FluxOR thallium flux, dofetilide IC70 present; activation (rescue from dofetilide block), less the hit threshold, % at 10 µM; hit rate 0.51% among 310,000;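 active = activation above the mean of controls blocked by dofetilide plus 5 SD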;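 note: thallium influx through hERG after potassium depolarization seen as dye fluorescence rise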
KCNK3 block = human KCNK3 channel inhibition, primary screen | AID 602410 | B-score at 10 µM | O14649 | hit rate 0.84% among 340,000 | CHO-KCNK3 thallium flux, FluxOR fluorescence; hits give low values;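 active = B-score under library mean minus 4 SD, starting fluorescence ratio at most library mean plus 5 SD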;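 note: more negative B-score means stronger inhibition of thallium flux through KCNK3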
Kir21 block = inhibitors of mouse Kir2.1 inward-rectifier potassium channel; hit rate 0.85% among 310,000; P35561; B-score at 10 µM; HEK293-Kir2.1, FluxOR thallium flux fluorescence; hits give low values;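 active = fluorescence ratio B-score at or below minus 3 SD of library scores, with starting-brightness B-score within 2 SD, cut at about -4.2 in these data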;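 note: channel flux triggered by added potassium and thallium sulfate stimulus; B-score of peak minus minimum fluorescence over baseline after thallium stimulus; more negative B-score means stronger Kir2.1 block with less thallium influx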
* marks the source's active call; other numbers are inactive results.

For CCSc1ccccc1C(=O)Nc1ccc([N+](=O)[O-])cc1OC the results were KCNQ1 act inactive, KCNK9 inh inactive, KCNQ1 inh inactive, hERG rescue -24.4, KCNK3 block inactive and Kir21 block -1.71.
Screening CCC1Oc2ccccc2N(CC(=O)NCCCN2CCC(C)CC2)C1=O (stereo unspecified) returned KCNQ1 act inactive, KCNK9 inh inactive, KCNQ1 inh inactive, hERG rescue 5.5*, KCNK3 block inactive and Kir21 block -0.07.
Screening Cc1ccc(C(=O)C[n+]2cc(-c3ccc(C)cc3)n3c2CCCCC3)cc1 returned KCNQ1 act inactive, KCNK9 inh inactive, KCNQ1 inh 14*, hERG rescue -23.8, KCNK3 block inactive and Kir21 block -2.54.
`CC(C)(C)c1cc(Cl)ccc1OCCn1ccnc1` gave KCNQ1 act inactive, KCNK9 inh inactive, KCNQ1 inh inactive, hERG rescue 0.2, KCNK3 block inactive and Kir21 block -5.58*.
`NC(=O)CN(N=Nc1cccc([N+](=O)[O-])c1)c1cccc([N+](=O)[O-])c1` gave KCNQ1 act inactive, KCNK9 inh inactive, KCNQ1 inh inactive, hERG rescue -6.9, KCNK3 block inactive and Kir21 block -1.35.
Screening O=C(NC(Nc1nc2ccc([N+](=O)[O-])cc2s1)(C(F)(F)F)C(F)(F)F)c1cccnc1 returned KCNQ1 act inactive, KCNK9 inh inactive, KCNQ1 inh 12*, hERG rescue -16.8, KCNK3 block inactive and Kir21 block -5.69*.
For NC(N)=N/N=C/c1ccc2cccc(OCc3ccccc3)c2n1 the results were KCNQ1 act inactive, KCNK9 inh inactive, KCNQ1 inh 6*, hERG rescue -25.4, KCNK3 block inactive and Kir21 block -5.26*.
`O=C(Nc1cccc(Cl)c1)Nc1cnccn1` gave KCNQ1 act inactive, KCNK9 inh inactive, KCNQ1 inh inactive, hERG rescue -2.9, KCNK3 block inactive and Kir21 block 0.45.
CC(C)N(C(=O)[C@H]1C[C@H](CC(=O)NCc2ccco2)C(=O)N2CCc3c([nH]c4cc(CCC(=O)N(C)C)ccc34)[C@]12C)C(C)C was read as KCNK3 block inactive.
`O=C(N/N=C/c1cccc(Oc2ccccc2)c1)c1cc[n+]([O-])cc1` gave KCNQ1 act inactive, KCNK9 inh inactive, KCNQ1 inh inactive, hERG rescue -11.8, KCNK3 block inactive and Kir21 block 2.44.
Screening Cc1cccc(C(=O)NC(=S)NNC(=O)COc2c(C)cccc2C)c1 returned KCNQ1 act 13*, KCNK9 inh inactive, KCNQ1 inh inactive, hERG rescue 17.3*, KCNK3 block inactive and Kir21 block 1.06.
For CN1CCCC(OC(=O)COc2ccccc2)C1 (stereo unspecified) the results were KCNQ1 act inactive, KCNK9 inh inactive, KCNQ1 inh inactive, hERG rescue -3.8, KCNK3 block inactive and Kir21 block 0.61.
Screening Cc1ccccc1NC(=S)NCC1CCN(C(C)c2ccccc2)C1 (stereo unspecified) returned KCNQ1 act inactive, KCNK9 inh inactive, KCNQ1 inh inactive, hERG rescue -13.0, KCNK3 block inactive and Kir21 block -1.46.
For CC(Oc1ccc(Cl)cc1)C(=O)N1CCCc2ccccc21 (stereo unspecified) the results were KCNQ1 act inactive, KCNK9 inh inactive, KCNQ1 inh inactive, hERG rescue -6.8, KCNK3 block inactive and Kir21 block -5.69*.
For CCc1cc2ccccc2nc1SCC(=O)N1CCN(C(=O)c2ccco2)CC1 the results were KCNQ1 act inactive, KCNK9 inh inactive, KCNQ1 inh inactive, hERG rescue -10.2, KCNK3 block inactive and Kir21 block -4.36*.
For Nc1nc(-c2ccccn2)nc(N)c1Cc1ccccc1F the results were KCNQ1 act inactive, KCNK9 inh inactive, KCNQ1 inh inactive, hERG rescue -10.2, KCNK3 block inactive and Kir21 block -0.43.
`Cc1ccccc1OC(=O)n1c(=S)oc2cc(Cl)ccc21` gave KCNQ1 act 10*, KCNK9 inh inactive, KCNQ1 inh inactive, hERG rescue -0.5, KCNK3 block inactive and Kir21 block 2.36.
`CC(=O)Nc1ccc(OC(=O)c2ccc(Br)c([N+](=O)[O-])c2)cc1` gave KCNQ1 act inactive, KCNK9 inh inactive, KCNQ1 inh 7*, hERG rescue -25.1, KCNK3 block inactive and Kir21 block 0.93.
O=C1S/C(=C\c2ccc(O)c([N+](=O)[O-])c2)C(=O)N1c1ccccc1Cl was read as KCNQ1 act inactive, KCNK9 inh inactive, KCNQ1 inh 10*, hERG rescue -11.1, KCNK3 block inactive and Kir21 block -0.13.
For O=C(NC(=S)Nc1cc(Cl)ccc1N1CCOCC1)c1ccc(-c2cccc(Cl)c2)o1 the results were KCNQ1 act inactive, KCNK9 inh inactive, KCNQ1 inh inactive, hERG rescue -8.1, KCNK3 block inactive and Kir21 block -1.43.
CC(C)Cc1nc2ccccc2n1CCc1ccccc1 was read as KCNQ1 act inactive, KCNK9 inh inactive, KCNQ1 inh inactive, hERG rescue -14.1, KCNK3 block inactive and Kir21 block -6.55*.
`CN1/C(=C\C(=O)CSc2nnc(NCc3ccccc3)s2)C(C)(C)c2ccccc21` gave KCNQ1 act inactive, KCNK9 inh inactive, KCNQ1 inh inactive, hERG rescue -27.8, KCNK3 block inactive and Kir21 block -9.66*.
Screening Oc1c(Br)cc(Br)cc1C=Nc1ccc2c(c1)OCCO2 returned KCNQ1 act 14*, KCNK9 inh inactive, KCNQ1 inh inactive, hERG rescue -8.5, KCNK3 block inactive and Kir21 block -0.58.
Screening O=C(NCc1nc2ccccc2[nH]1)C1=C[C@@H](C2CCCCC2)C[C@@H](OCc2ccc(CO)cc2)O1 returned KCNQ1 act inactive, KCNK9 inh inactive, KCNQ1 inh 9*, hERG rescue -4.8, KCNK3 block inactive and Kir21 block -0.37.
Oc1ccc2ccccc2c1C=Nc1ccccc1-c1nc2ccccc2[nH]1 was read as KCNQ1 act inactive, KCNK9 inh inactive, KCNQ1 inh 9*, hERG rescue -9.4, KCNK3 block inactive and Kir21 block 0.78.
For CC(=O)c1c(C)[nH]c(C(=O)CN(C)CC(=O)Nc2ccccc2Cl)c1C the results were KCNK3 block inactive.
For Nc1nc(CSc2nnnn2-c2ccccc2)nc(N2CCCc3ccccc32)n1 the results were KCNK3 block -10.2*.
For COc1ccc(NS(=O)(=O)c2ccc3oc4ccccc4c3c2)cn1 the results were KCNQ1 act inactive, KCNK9 inh inactive, KCNQ1 inh inactive, hERG rescue -3.6, KCNK3 block inactive and Kir21 block -2.31.
O=C(NNC(=O)c1ccncc1)NC1CCCCC1 was read as KCNQ1 act inactive, KCNK9 inh inactive, KCNQ1 inh inactive, hERG rescue 8.7*, KCNK3 block inactive and Kir21 block -0.23.

Screens from PubChem BioAssay.
